# Activity calls are given as the source filed them. The calls are words filed in the database; no cut-off is given here.
# Assays:
# [1] = test system: Schistosoma mansoni; test: Antischistosomal activity against Schistosoma mansoni assessed as maximal effect at <= 320 uM; assay type: functional, organism-based
# [2] = test system: Schistosoma mansoni; test: Antischistosomal activity against Schistosoma mansoni infected in CF1/W74 mouse assessed as reduction in parasitic flatworms viability at 500 mg/kg administered for 5 days relative to control; assay type: functional
# [3] = test system: Rodentolepis nana; test: Anti-cestodal activity against Hymenolepis nana infected in CF1/W74 mouse assessed as reduction in parasitic flatworms at 25 mg/kg relative to control; assay type: functional; parameters: scale not given: the % may be the effect or the level left
# [4] = Activation of Schistosoma mansoni in TRPM binding site of PZQ expressed in HEK293 cells assessed as effect in cytosolic Ca2+ level measured for 250 sec by […] NW staining based FLIPR assay; assay type: cell-based
# [5] = Activation of Echinococcus granulosus in TRPM binding site of PZQ expressed in HEK293 cells assessed as effect in cytosolic Ca2+ level measured for 250 sec by […] NW staining based FLIPR assay; assay type: cell-based
# [6] = Activation of Mesocestoides corti in TRPM binding site of PZQ expressed in HEK293 cells assessed as effect in cytosolic Ca2+ level measured for 250 sec by […] NW staining based FLIPR assay; assay type: cell-based
# How it was run: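 HEK293 cells transiently transfected with the individual TRPMPZQ ortholog (S. mansoni, E. granulosus or M. corti). Cytosolic Ca2+ change read by fluorescence reporter (FLIPR) across increasing analog concentrations. Untransfected HEK293 cells serve as control.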
# [7] = test system: Rodentolepis nana; test: Anti-cestodal activity against Hymenolepis nana infected in CF1/W74 mouse assessed as reduction in parasitic flatworms at 500 mg/kg relative to control; assay type: functional; parameters: scale not given: the % may be the effect or the level left
# [8] = test system: Echinococcus multilocularis; test: Induction of morphological changes in Echinococcus multilocularis MB17 protoscoleces assessed as increase in contraction at 100 uM by cestode motility assay; assay type: functional, organism-based
# [9] = test system: Echinococcus multilocularis; test: Anthelmintic activity against Echinococcus multilocularis MB17 protoscoleces assessed as reduction in motility at 0.001 to 100 uM measured after 0.5 hrs by live cell imaging analysis; assay type: functional, organism-based; conditions: dose 0.001-100 µM
# How it was run: (§1)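 E. multilocularis protoscoleces incubated ex vivo across a concentration range. Motility scored at 0.5, 12 and 24 h and expressed as % of DMSO vehicle control (mean ± SEM). IC50 taken from concentration–response curves at each time point.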
# [10] = Selectivity ratio of EC50 for activation of Schistosoma mansoni in TRPM binding site of PZQ expressed in HEK293 cells to EC50 for activation of Echinococcus granulosus in TRPM binding site of PZQ expressed in HEK293 cells; assay type: cell-based
# [11] = Selectivity ratio of EC50 for activation of Schistosoma mansoni in TRPM binding site of PZQ expressed in HEK293 cells to EC50 for activation of Mesocestoides corti in TRPM binding site of PZQ expressed in HEK293 cells; assay type: cell-based
# [12] = test system: Schistosoma mansoni; test: Antischistosomal activity against Schistosoma mansoni assessed as maximal effect at <= 3.2 uM; assay type: functional, organism-based
# [13] = test system: Schistosoma mansoni; test: Antischistosomal activity against Schistosoma mansoni infected in CF1/W74 mouse assessed as reduction in parasitic flatworms viability at 50 mg/kg administered for 5 days relative to control; assay type: functional; conditions: time 5 day
# [14] = test system: Echinococcus multilocularis; test: Anthelmintic activity against Echinococcus multilocularis MB17 protoscoleces assessed as increase in contraction at 1 uM by live cell imaging analysis; assay type: functional, organism-based
# [15] = test system: Echinococcus multilocularis; test: Anthelmintic activity against Echinococcus multilocularis MB17 protoscoleces assessed as reduction in motility measured after 24 hrs by live cell imaging analysis; assay type: functional, organism-based; how it was run: as §1
# [16] = test system: Echinococcus multilocularis; test: Anthelmintic activity against Echinococcus multilocularis MB17 protoscoleces assessed as increase in contraction at 30 uM by live cell imaging analysis; assay type: functional, organism-based
# [17] = Echinococcus granulosus, HEK293, read-out: EC50
# [18] = Mesocestoides corti, HEK293, read-out: EC50
Structure (SMILES),EC50 ([4]; hek293),"EC50 [5, 17] [nM]","EC50 [6, 18] [nM]",Activity [1],Activity ([2]; time 5 day) [%],Activity [3] [%],Activity [7] [%],other results
O=C(c1cccnc1)N1CC(=O)N2CCc3ccccc3C2C1 (racemic),Not Active,2300,5300,Active,<90,100,,
O=C(c1cccnc1)N1CC(=O)N2CCc3ccccc3[C@H]2C1,Not Active,22000,16000,inactive,,,100,Activity ([2]; time 5.0 day): inactive; Activity [8]: Active; Activity [9]: Active
O=C(C1CCCCC1)N1CC(=O)N2CCc3ccccc3C2C1 (racemic) [PRAZIQUANTEL],,,120,,,100,,Activity [12]: Active; Activity [13]: 100%; Activity [14]: Active; Activity [15]: Active; Activity [9]: Active
O=C(C1CCCCC1)N1CC(=O)N2CCc3ccccc3[C@H]2C1,,,1230,Active,>90,,100,
N[C@H]1CC[C@@H](C(=O)N2CC(=O)N3CCc4ccccc4C3C2)CC1 (some centres undefined),Not Active,> 100000,> 100000,inactive,,,<90,Activity ([2]; time 5.0 day): inactive
"O=C(C1CCCCC1)N1CC(=O)N2CCc3ccccc3[C@@H]2C1 [PRAZIQUANTEL, (R)-]",,,80,,,100,,Activity [12]: Active; Activity [13]: 100%
O=C(c1cccnc1)N1CC(=O)N2CCc3ccccc3[C@@H]2C1,,1400,980,inactive,100,100,,"EC50 ([4]; Schistosoma mansoni, HEK293, read-out: EC50): > 100000 nM; Activity [16]: Active; Activity [9]: Active"
O=C(C1CC1)N1CC(=O)N2CCc3ccccc3C2C1 (centres undefined),Not Active,53000,65000,inactive,<90,,100,

# Second part, led by results:
EC50 ([4]; hek293),"EC50 [5, 17] [nM]","EC50 [6, 18] [nM]",Structure (SMILES),Activity [1],Activity ([2]; time 5 day) [%],Activity [3] [%],Activity [7] [%],other results
Not Active,,,CN(C)c1ccc(C(=O)N2CC(=O)N3CCc4ccccc4C3C2)cc1 (centres undefined),inactive,100,100,,EC50 ([5]; hek293): Not Active; EC50 ([6]; hek293): Not Active
Not Active,> 100000,> 100000,CNc1ccc(C(=O)N2CC(=O)N3CCc4ccccc4C3C2)cc1 (centres undefined),inactive,100,100,,
Not Active,,,O=C(c1ccc([N+](=O)[O-])cc1)N1CC(=O)N2CCc3ccccc3C2C1 (centres undefined),inactive,<90,,100,EC50 ([5]; hek293): Not Active; EC50 ([6]; hek293): Not Active
,960,800,Nc1ccc(C(=O)N2CC(=O)N3CCc4ccccc4C3C2)cc1 (centres undefined),Active,100,100,,Ratio EC50 [10]: 8; Ratio EC50 [11]: 8

# From ChEMBL document CHEMBL5370673 (ACS Med Chem Lett, 2023)
